Data from ChEMBL document CHEMBL4513216, “Probing the Open Global Health Chemical Diversity Library for Multistage-Active Starting Points for Next-Generation Antimalarials” (ACS Infect Dis, 2020).

Experiment: Toxicity liver stage against HepG2, at 10uM
Type: cell-based
Design: test concentration 10 uM, cell line HepG2-A16-CD81EGFP
Conditions: human, HepG2-A16-CD81EGFP cells; read-out: INHIBITION
Procedure, shortened: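 Uninfected HepG2-A16-CD81EGFP cells, 3 × 10^3 per well, 1536-well, plated on prespotted compound at 10 μM final, parasite-free screening media added to match infected plates; puromycin 10 μM positive, DMSO 0.5% negative; run in parallel with 48 h PbLuc assay at 37 °C, 5% CO2; viability by CellTiter-Glo luminescence, normalized to controls.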

Structure (SMILES) | cytotoxicity at 10 µM [%]
CS(=O)(=O)c1ccc(O[C@H]2COCCN(Cc3ccncc3)C2)cc1 | -5.33
CNC(=O)C(C)(C)N1CCC[C@H]1C(=O)NC1CC1 | 4.82
CC(C)c1noc([C@@H]2C[C@H](NS(=O)(=O)Cc3ccccc3)CN2C)n1 | -2.1
O=C(c1cccnc1SCc1ccccc1)N1CC[C@@H](O)C1 | -2.04
Nc1cccnc1N1CCN(c2ccccc2)CC1 | -2.95
O=C(NCc1ccccc1)NCc1nc(-c2ccncc2)n[nH]1 | 0.449
CC(NC(=O)N1CCS(=O)(=O)CC1)c1ccc(F)cc1Cl (stereo not given) | -1.28
CCCC(C)CS(=O)(=O)NCc1cccnc1N(C)C (stereo not given) | 2.96
CN(C)c1nc(CNC(=O)NC2COc3ccccc32)cs1 (stereo not given) | -3.38
Cn1cc(N2CCCC(Nc3ccc4c(c3)CCC(=O)N4)C2=O)cn1 (stereo not given) | -1.56
O=C(c1ccc(-n2cccc2)c(F)c1)N1CCCN2CCCC2C1 (stereo not given) | -2.45
N#Cc1cc(NC(=O)c2cscn2)ccc1N1CCC(O)CC1 | 6.59
CC(C)(C)C(=O)NCC(=O)NC1CC(c2cccc(Cl)c2)C1 (stereo not given) | -1.72
CC(C(=O)N1CCc2ccccc21)N1CCc2cncnc2C1 (stereo not given) | 0.693
O=C(Nc1cc(C2CCOCC2)[nH]n1)c1ccc(Cl)cn1 | 0.78
Cc1ccc(N2CCCC(N3CCC(N(C)C)CC3)C2=O)cc1 (stereo not given) | -5.16
Cc1cccc(NC(=O)CCNCc2c(C)nn(C)c2N(C)C)n1 | 7.82
CCc1nsc(N2CCc3sccc3C2)n1 | 1.56
CCC(CC)c1cc(CNC(=O)N2CCCC(N(C)C)C2)on1 (stereo not given) | 1.47
Cc1nc(C)n(CC2CN(CCc3ccncc3)CCO2)n1 (stereo not given) | -14.7
Cc1ccc(C(=O)N2C[C@H](OCC3CCOCC3)[C@H]3OCCC[C@H]32)o1 | -0.714
COc1cccc(-c2n[nH]cc2C(=O)NC(C)c2n[nH]c(C)n2)c1 (stereo not given) | -6.26
Cn1cc(CNCC2(O)CCCN(Cc3ccc(F)c(F)c3)C2=O)cn1 (stereo not given) | -14.5

Structure (SMILES) | cytotoxicity at 10 µM [%]
CCC(C(=O)N(C)Cc1cc(C2CC2)[nH]n1)n1cccn1 (stereo not given) | -8.35
Cc1cncc(C(=O)N2CCC3(CC2)C(=O)Nc2ccccc23)c1 | -137
CCN(CCc1nc2cc(C)ccc2[nH]1)C(=O)[C@@H](N)CCSC | -9.28
O=C1CCC2(CCN(Cc3ncccn3)CC2)CN1CCCO | -8.11
CCn1nc(C)c(CN(CCOC)C(=O)c2ccccc2N(C)C)c1C | -1.14
Cc1ccc(NC2CCN(C(=O)c3cnn(C(C)(C)C)c3)CC2)nn1 | -0.939
CC(C)(C)c1ncc(C(=O)NCCNS(C)(=O)=O)s1 | -6.14
COc1ccc(NC(=O)C(C)n2cncn2)cn1 (stereo not given) | -16.4
CC(C)CN(Cc1nc2c(cnn2C)c(=O)[nH]1)CC(C)C | -5.36
CC(C)c1ncc2c(n1)CN(Cc1cccc(C(N)=O)c1)CC2 | -9.17
COC(=O)c1ccc(N2CCN(C(=O)c3ccco3)C(C)C2)cc1 (stereo not given) | -8.15
CCCc1noc(CCC(=O)N2CCCC2c2cccc(OC)c2)n1 (stereo not given) | -9.71
c1ncn(CC2CCCN(Cc3nc(-c4ccoc4)no3)C2)n1 (stereo not given) | -1.43
c1ccc2nc(N3CCOC(Cn4cccn4)C3)cnc2c1 (stereo not given) | -9.86
Cc1cnn(CC(C)NCc2ccc(OCc3nccn3C)cc2)c1 (stereo not given) | -10.7
CCc1n[nH]c(C2CN(C(=O)Cc3cccs3)CCO2)n1 (stereo not given) | 2.83
Cc1nn(C)c(C)c1C1CCCN1Cc1nc2ccccc2c(=O)[nH]1 (stereo not given) | -15.9
CCN(Cc1nc2c(cnn2C)c(=O)[nH]1)c1cccc(F)c1 | -0.746
CCOCC1CC2(CCN(C(=O)c3ccc4ccccc4n3)CC2)CO1 (stereo not given) | 3.79
Cc1occc1C(=O)N1CCC2(CCN(Cc3cccs3)C2)CC1 | -4.58
CN1CCN(Cc2cccnc2)C2(CCN(C3CCOCC3)C2)C1=O (stereo not given) | -5.87
COCCN1C(=O)[C@@H]2CC[C@H]1CN(c1ncccn1)C2 | 7.01
